Hits are enriched below; roughly 1.4% of the tested compounds scored in any of these assays.
Apaf-1 inh: human Apaf-1 inhibition | inhibition, % at 20 µM | hit rate 0.71% among 330,000 | O14727 | AID 489030 | reconstituted apoptosome caspase-3 activity, DEVD-Rh110 fluorescence; active means inhibition of at least 40% at 20 µM
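System: reconstituted apoptosome with Apaf-1, cytochrome c, caspase-9, procaspase-3, dATP; Signal: Rh110 fluorescence intensity; Schedule: 30 min compound preincubation, 50 min activation, room temperature; Reagent: cytochrome c trigger plus (Z-DEVD)2-Rh110 caspase-3 substrate.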
HKDC1 inhibitor: inhibitors of human hexokinase HKDC1 | recombinant HKDC1, G6PDH/diaphorase resazurin coupled fluorescence | inhibition, % at 20 µM | AID 493160 | hit rate 0.16% among 340,000;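 active means inhibition above about 35% when tested at 20 µM, limit read from the data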
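Test system: HK5 enzyme. Quantity: 5 µg/mL HK5 final. Reagent: glucose and ATP substrates. Schedule: 90 min reaction incubation at room temperature, dark. Technique: resazurin-to-resorufin fluorescence via G6PDH and diaphorase coupling, 525/613 nm. Control set: DMSO wells with and without enzyme mix.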
GSTO1 inh: counter-screen for RBBP9 inhibitors: inhibitors of human GSTO1; AID 1974; P78417; recombinant GSTO1, activity-based probe fluorescence polarization; hit rate 1.1% among 300,000; inhibition, % at 5.96 µM;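 active means inhibition above the campaign mean inhibition plus 3 SD, cut at about 35% in these data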
Target sequence (P78417 whole entry, looked up): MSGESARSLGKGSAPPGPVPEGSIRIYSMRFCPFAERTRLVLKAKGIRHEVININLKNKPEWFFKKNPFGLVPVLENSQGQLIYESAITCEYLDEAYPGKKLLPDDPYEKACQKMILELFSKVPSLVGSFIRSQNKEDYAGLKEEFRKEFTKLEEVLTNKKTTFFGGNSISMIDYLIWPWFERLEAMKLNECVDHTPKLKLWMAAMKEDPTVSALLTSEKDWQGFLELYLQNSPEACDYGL
DTT redox prof: compounds producing H2O2 with reducing agent – biochemical, NIH compound library profiling, artefact control for MLSCN library redox annotation, primary screen; DTT-dependent redox cycling H2O2, phenol red/HRP absorbance; 100% = 100 µM peroxide control, 0% = buffer; activation, % at 10 µM; hit rate 0.03% among 200,000; AID 878;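 active means activation of at least 50% relative to the plate's high and low controls in the primary single-dose screen; inactive means activation below 50%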;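 further: compound incubated with DTT at 0.8 mM final as the reducing agent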
SUMO HTRF inh: SUMOylation inhibition; P63279; HTRF SUMOylation assay, SAE1/SAE2 + UBC9, in vitro; inhibition, % at 35 µM; hit rate 0.36% among 290,000; AID 2006; in the data active means inhibition above about 50%, passing the limit was not always enough
Target sequence (P63279 whole entry, looked up): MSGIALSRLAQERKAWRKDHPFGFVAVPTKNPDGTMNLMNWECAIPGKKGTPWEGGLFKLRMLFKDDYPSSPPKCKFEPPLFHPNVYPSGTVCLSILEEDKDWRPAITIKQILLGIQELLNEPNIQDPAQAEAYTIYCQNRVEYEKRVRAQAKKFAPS
A number is an active result; 0 = inactive; - = no result shown.

SMILES	Apaf-1 inh	HKDC1 inhibitor	GSTO1 inh	DTT redox prof	SUMO HTRF inh
CCOC(=O)N1CCN(C(=O)c2cccn3c(=O)c4cc(Br)ccc4nc23)CC1	0	0	0	0	51
COc1ccc(NC(=O)CSCC(=O)NC2(C)CCS(=O)(=O)C2)cc1 (configuration not stated)	0	0	0	-	0
CCOC(=O)N1CCN(C(=O)c2cccn3c(=O)c4cc(Cl)ccc4nc23)CC1	0	0	0	0	58
COC(=O)c1ccc(C(=O)OC)c(NC(=S)N2CCN(C(=O)C3CCCO3)CC2)c1 (configuration not stated)	0	0	0	-	0
COc1ccc(Cc2nnc(NC(=O)Cc3cccs3)s2)cc1OC	0	0	37	0	0
CCOc1ccccc1N1CCN(C(=O)c2cc[n+]([O-])cc2)CC1	0	0	0	0	0
Brc1ccc(OCc2nc3ccccc3[nH]2)cc1	0	0	36.6	-	0
C/C(=N\OCC(=O)OC(C)C(=O)Nc1ccc(C(N)=O)cc1)c1ccc2c(c1)OCO2 (configuration not stated)	0	0	0	-	0
CSc1ccccc1NS(=O)(=O)c1cccc2nonc12	0	0	0	-	0
COc1ccc(/C=C2/C(=O)N(c3c(F)c(F)c(F)c(F)c3F)N=C2C)cc1	53.8	0	0	-	0
Cc1ccc(-c2nc3cc(N)ccc3o2)cc1	0	0	0	0	52
C[N+]1(C)CCC(=C2c3ccccc3CC(=O)c3sccc32)CC1	57.3	0	0	0	0
Nc1ccc2oc(-c3cccs3)nc2c1	0	0	0	0	56
CCOC(=O)N1CCN(C(=O)c2cccn3c(=O)c4sccc4nc23)CC1	0	0	0	0	0
O=C(CN1C(=O)N/C(=C\c2ccccc2OCc2ccc(C(=O)O)cc2)C1=O)Nc1ccccc1F	0	0	0	-	0
ClCc1csc(-c2ccccc2Cl)n1	0	0	93.7	0	0
Cn1cnnc1SCC(=O)Nc1sc2c(c1C(N)=O)CCC2	0	0	35.9	0	0
COc1cccc(/C=N/Nc2ccc([N+](=O)[O-])cn2)c1O	0	35.8	0	-	0
O=C(Nc1ccc(F)cc1)Oc1ccc[nH]c1=O	0	0	0	-	98.6
CC1(OC(=O)c2ccc(Cl)nc2)C(=O)C=C2C=C(c3ccc(C#N)cc3)OC=C2C1=O (configuration not stated)	-	-	36.0	-	-
CSc1ncccc1C(=O)OCC(=O)NC1CCC(C)CC1 (configuration not stated)	0	0	-	-	-
CCCCNc1c(-c2ccc(OC)c(SC3CCCCC3)c2)nc2cnccn12	0	0	0	-	-
FC(F)(F)c1cc(CCN2C(=S)NC[C@@H]2Cc2ccccc2)cc(C(F)(F)F)c1	0	0	0	0	0
O=C1CC(NNc2nc3ccccc3s2)C(=O)N1c1ccccc1 (configuration not stated)	0	0	0	0	0
COC(CN(C)C(C(=O)NC1CCCCC1)c1ccccc1)OC (configuration not stated)	0	0	0	0	0
SMILES	Apaf-1 inh	HKDC1 inhibitor	GSTO1 inh	DTT redox prof	SUMO HTRF inh
Cc1ccoc1C(=O)NCCCNC(=O)c1occc1C	0	0	35	0	0
COc1cccc(CNc2ccccn2)c1O	0	0	0	-	0
O=C(Nc1ccc(Oc2ccc(Cl)cc2)c(Cl)c1)c1cc(I)cc(I)c1O	0	0	0	-	59
O=C(CC1Nc2ccccc2NC1=O)Nc1cc(Cl)cc(Cl)c1 (configuration not stated)	0	0	0	0	0
Cc1ccc(CC(=S)N2CCOCC2)cc1	0	0	36.6	0	0
CCC[C@@H](CN1CCC[C@H]1CN1C(N)=NC[C@H]1CC(C)C)N1C[C@@H]([C@H](C)CC)N(CCCC2CCCC2)C1=N	53	0	-	-	-
CC(C)N1CCc2c(sc(NC(=O)c3cc(-c4cccs4)nc4ccccc34)c2C(N)=O)C1	61.1	0	0	0	0
CC(C)OC(=O)C(C(=O)C(F)(F)F)c1cc(NS(=O)(=O)c2ccc3ccccc3c2)c2ccccc2c1O (configuration not stated)	0	0	0	0	71
CN(CC(=O)Nc1cccc(Cl)c1)S(=O)(=O)c1ccc2[nH]c(=O)oc2c1	0	0	0	-	0
N=C1/C(=C/c2cccn2Cc2ccc(Cl)cc2)C(=O)N=C2SC=CN12	0	0	0	0	50
O=C(CCC1N=C2c3ccccc3N=C(SCc3ccc(Cl)cc3)N2C1=O)NCc1ccco1 (configuration not stated)	40.8	0	0	0	0
Cc1nn(CC(=O)N/N=C/c2ccc3c(c2)OCO3)c(C)c1Br	0	0	0	0	50.5
COc1ccc(/C=C2\SC(=O)N(CC(=O)NNC(=O)c3ccccc3O)C2=O)cc1OC	0	0	38.0	0	0
CC1=NN(c2ccc(Br)cc2)C(=O)/C1=C/c1ccc(-c2ccccc2C(=O)O)o1	77.6	0	0	-	0
COC(=O)CCCC1=CC2=CC(=O)C(C)(OC(=O)c3ccc(Cl)nc3)C(=O)C2=CO1 (configuration not stated)	0	-	34.9	-	-
Oc1cc(Nc2ccccc2)cc2cccnc12	0	0	-	-	-
Fc1cccc(Cl)c1CNc1ccc(N2CCCC2)cc1	48	0	37	0	0
CC(=O)N1c2ccc3ccccc3c2C2C=CCC2C1c1ccc(Br)cc1 (configuration not stated)	-	-	0	0	0
Cc1cccc(NC(=O)CN2C(=O)S/C(=C\c3ccc(-c4cccc(C(=O)O)c4C)o3)C2=O)c1	0	0	0	0	0
O=C1CCn2c1c(O)c1ccccc1c2=O	-	0	-	-	-
Cc1cc(=O)oc2cc(NC(=O)CN3C(=O)NC(C)(c4ccccc4)C3=O)ccc12 (configuration not stated)	0	0	0	-	-
CCC(C)[C@H](NC(=O)C1(c2ccccc2)CCN(C(=O)OC(C)(C)C)CC1)C(=O)N[C@@H](C(=O)O)c1ccccc1 (some centres not stated)	0	0	0	-	0
CCOc1cc(/C=C2\C(=O)N(c3cccc(C(=O)O)c3)N=C2C(F)(F)F)ccc1OCC(=O)Nc1ccccc1OC	0	-	0	-	73.2
Cc1ccc(/C=C2\Oc3cc(OCC(=O)NN)ccc3C2=O)o1	0	0	-	-	58.8
COC/C=C/C1=CC2=CC(=O)C(C)(OC(=O)c3ccco3)C(=O)C2=CO1 (configuration not stated)	0	-	35.5	-	0
Cc1[nH]n(-c2ncc(-c3ccc(Cl)cc3)s2)c(=O)c1C(c1ccc(Cl)cc1)C(C#N)C#N (configuration not stated)	0	0	0	0	70.0
COC(=O)[C@H]1C[C@H](C(=O)O)[C@@H](C)C1(C)C	0	0	0	-	-
COc1ccc([C@H]2CC(=O)C=C(c3ccccc3OC)C2)cc1OC	0	0	-	-	-
Cc1nsc2nc3c(F)c(F)c(F)c(F)c3cc12	0	0	0	-	0
NS(=O)(=O)c1ccc(NCc2c(F)cccc2Cl)cc1	-	0	-	0	0

Assay outcomes deposited in PubChem BioAssay by several laboratories.
